Data reported in ChEMBL document CHEMBL6182834, “Dual EGFR and telomerase inhibitory potential of new triazole tethered Schiff bases endowed with apoptosis: design, synthesis, and biological assessments” (RSC Med Chem, 2025).

Experiments:
[1] = target: Epidermal growth factor receptor (Homo sapiens) (UniProt P00533); test: Inhibition of EGFR in human A-375 cells assessed as protein concentration incubated for 1 hrs by ELISA (reference value: 8.91 ng/ml); format: cell-based
Summary of the method: (§1)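 Human EGFR or telomerase measured by sandwich ELISA. Samples and standards incubated 90 min at 37 °C, then biotinylated detection antibody 1 h, avidin-HRP 30 min and substrate about 15 min, all at 37 °C. Reaction stopped and OD read at 450 nm. Concentration taken from the standard curve.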

Caco-2 = test: Antiproliferative activity against human Caco-2 cells assessed as growth inhibition at 100 ug/mL incubated for 48 hrs by SRB assay relative to control; format: functional; details: read-out: GI
Summary of the method: (§2)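 SRB assay: cells seeded at 3×10^3/well, allowed 24 h to attach, then exposed to 100 µg/mL for 48 h, three wells per concentration, DMSO 1% v/v vehicle control. Cells fixed with 20% trichloroacetic acid and stained with 0.4% SRB, then OD read at 570 nm. Survival fraction taken as treated OD/control OD.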

HeLa = test: Antiproliferative activity against human HeLa cells assessed as growth inhibition at 100 ug/mL incubated for 48 hrs by SRB assay relative to control; format: functional; details: read-out: GI; summary of the method: as §2
HepG2 [2] = test: Cytotoxicity against human HepG2 cells assessed as inhibition of cell growth incubated for 48 hrs by SRB assay; format: functional, cell-based; details: HepG2, 48 h
Summary of the method: (§3)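 Cells plated at 3×10^3/well and left 24 h to attach. Treated at 12.5, 25, 50 and 62.5 µg/mL for 48 h, three wells per concentration, with DMSO (1% v/v) vehicle control. Fixed with 20% TCA, stained with 0.4% SRB, OD read at 570 nm. Survival fraction = treated OD/control OD. IC50 from sigmoidal dose-response curve fitting.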

FaDu = test: Antiproliferative activity against human FaDu cells assessed as growth inhibition at 100 ug/mL incubated for 48 hrs by SRB assay relative to control; format: functional; details: read-out: GI; summary of the method: as §2
A-375 [3] = test: Induction of apoptosis in human A-375 cells assessed as upregulation of caspase 9 expression by measuring fold change at 5.04 microg/ml incubated for 1 hrs by ELISA; format: functional; details: dose 5.04 µg/ml
Summary of the method: (§4)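 Sandwich ELISA with plate precoated with capture antibody for each of caspase-3, -8, -9, CDK2, CDK4 and CDK6. Samples and a 7-point standard incubated 1 h at 37 °C, then biotinylated antibody 1 h, avidin-HRP 30 min and TMB 10-20 min. Reaction stopped with sulphuric acid and read at 450 nm. Duplicate readings, zero standard subtracted, amounts taken from the standard curve.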

A-375 [4] = test: Induction of apoptosis in human A-375 cells assessed as downregulation of CDK2 expression by measuring fold change at 5.04 microg/ml incubated for 1 hrs by ELISA; format: functional; details: dose 5.04 µg/ml; summary of the method: as §4
[5] = target: Epidermal growth factor receptor (Homo sapiens) (UniProt P00533); test: Inhibition of EGFR in human A-375 cells assessed as downregulation of EGFR concentration by measuring fold change incubated for 1 hrs by ELISA; format: cell-based; summary of the method: as §1
HCT-116 [6] = test: Cytotoxicity against human HCT-116 cells assessed as inhibition of cell growth incubated for 48 hrs by SRB assay; format: functional, cell-based; details: HCT-116, 48 h; summary of the method: as §3
[7] = Cytotoxicity against human HNO 97 cell line assessed as inhibition of cell growth incubated for 48 hrs by SRB assay; format: functional, cell-based; details: HNO 97, 48 h; summary of the method: as §3
A-375 [8] = test: Cell cycle arrest in human A-375 cells assessed as increase in accumulation of cells at G0/G1 phase at 3.1 microM incubated for 48 hrs by PI staining based flow cytometry analysis (reference value: 17.29 %)
MDA-MB-468 = test: Antiproliferative activity against human MDA-MB-468 cells assessed as growth inhibition at 100 ug/mL incubated for 48 hrs by SRB assay relative to control; format: functional; details: read-out: GI; summary of the method: as §2
[9] = Cytotoxicity against human oral epithelial cells (OEC) assessed as growth inhibition at 100 ug/mL incubated for 48 hrs by SRB assay relative to control; format: toxicity, cell-based, Oral epithelial cell; details: at 100 µg/mL, read-out: GI; summary of the method: as §2
A-375 [10] = test: Antiproliferative activity against human A-375 cells assessed as growth inhibition at 100 ug/mL incubated for 48 hrs by SRB assay relative to control; format: functional; details: read-out: GI; summary of the method: as §2
A-375 [11] = test: Induction of apoptosis in human A-375 cells assessed as upregulation of caspase 3 expression by measuring fold change at 5.04 microg/ml incubated for 1 hrs by ELISA; format: functional; details: dose 5.04 µg/ml; summary of the method: as §4
A-375 [12] = test: Induction of apoptosis in human A-375 cells assessed as downregulation of CDK4 expression by measuring fold change at 5.04 microg/ml incubated for 1 hrs by ELISA; format: functional; details: dose 5.04 µg/ml; summary of the method: as §4
HepG2 [13] = test: Antiproliferative activity against human HepG2 cells assessed as growth inhibition at 100 ug/mL incubated for 48 hrs by SRB assay relative to control; format: functional; details: read-out: GI; summary of the method: as §2
MCF7 = test: Antiproliferative activity against human MCF7 cells assessed as growth inhibition at 100 ug/mL incubated for 48 hrs by SRB assay relative to control; format: functional; details: read-out: GI; summary of the method: as §2
A-375 [14] = test: Induction of apoptosis in human A-375 cells assessed as downregulation of CDK6 expression by measuring fold change at 5.04 microg/ml incubated for 1 hrs by ELISA; format: functional; details: dose 5.04 µg/ml; summary of the method: as §4
[15] = target: Telomerase reverse transcriptase (Homo sapiens) (UniProt O14746); test: Inhibition of telomerase in human A-375 cells assessed as protein concentration incubated for 1 hrs by ELISA (reference value: 3.56 ng/ml); format: cell-based; summary of the method: as §1
HCT-116 [16] = test: Antiproliferative activity against human HCT-116 cells assessed as growth inhibition at 100 ug/mL incubated for 48 hrs by SRB assay relative to control; format: functional; details: read-out: GI; summary of the method: as §2
Huh-7 = test: Antiproliferative activity against human Huh-7 cells assessed as growth inhibition at 100 ug/mL incubated for 48 hrs by SRB assay relative to control; format: functional; details: read-out: GI; summary of the method: as §2
A-375 [17] = test: Induction of apoptosis in human A-375 cells assessed as upregulation of caspase 8 expression by measuring fold change at 5.04 microg/ml incubated for 1 hrs by ELISA; format: functional; details: dose 5.04 µg/ml; summary of the method: as §4
MG-63 = test: Antiproliferative activity against human MG-63 cells assessed as growth inhibition at 100 ug/mL incubated for 48 hrs by SRB assay relative to control; format: functional; details: read-out: GI; summary of the method: as §2
A-375 [18] = test: Cytotoxicity against human A-375 cells assessed as inhibition of cell growth incubated for 48 hrs by SRB assay; format: functional, cell-based; details: A-375, 48 h; summary of the method: as §3
[19] = Cytotoxicity against HSF cells assessed as growth inhibition at 100 ug/mL incubated for 48 hrs by SRB assay relative to control; format: toxicity, cell-based; details: human, at 100 µg/mL, read-out: GI; summary of the method: as §2
[20] = target: Telomerase reverse transcriptase (Homo sapiens) (UniProt O14746); test: Inhibition of telomerase in human A-375 cells assessed as downregulation of telomerase concentration by measuring fold change incubated for 1 hrs by ELISA; format: cell-based; summary of the method: as §1
[21] = Antiproliferative activity against human HNO 97 cell line assessed as growth inhibition at 100 ug/mL incubated for 48 hrs by SRB assay relative to control; format: functional; details: read-out: GI; summary of the method: as §2

Sequence of Telomerase reverse transcriptase (Homo sapiens) (O14746 whole entry): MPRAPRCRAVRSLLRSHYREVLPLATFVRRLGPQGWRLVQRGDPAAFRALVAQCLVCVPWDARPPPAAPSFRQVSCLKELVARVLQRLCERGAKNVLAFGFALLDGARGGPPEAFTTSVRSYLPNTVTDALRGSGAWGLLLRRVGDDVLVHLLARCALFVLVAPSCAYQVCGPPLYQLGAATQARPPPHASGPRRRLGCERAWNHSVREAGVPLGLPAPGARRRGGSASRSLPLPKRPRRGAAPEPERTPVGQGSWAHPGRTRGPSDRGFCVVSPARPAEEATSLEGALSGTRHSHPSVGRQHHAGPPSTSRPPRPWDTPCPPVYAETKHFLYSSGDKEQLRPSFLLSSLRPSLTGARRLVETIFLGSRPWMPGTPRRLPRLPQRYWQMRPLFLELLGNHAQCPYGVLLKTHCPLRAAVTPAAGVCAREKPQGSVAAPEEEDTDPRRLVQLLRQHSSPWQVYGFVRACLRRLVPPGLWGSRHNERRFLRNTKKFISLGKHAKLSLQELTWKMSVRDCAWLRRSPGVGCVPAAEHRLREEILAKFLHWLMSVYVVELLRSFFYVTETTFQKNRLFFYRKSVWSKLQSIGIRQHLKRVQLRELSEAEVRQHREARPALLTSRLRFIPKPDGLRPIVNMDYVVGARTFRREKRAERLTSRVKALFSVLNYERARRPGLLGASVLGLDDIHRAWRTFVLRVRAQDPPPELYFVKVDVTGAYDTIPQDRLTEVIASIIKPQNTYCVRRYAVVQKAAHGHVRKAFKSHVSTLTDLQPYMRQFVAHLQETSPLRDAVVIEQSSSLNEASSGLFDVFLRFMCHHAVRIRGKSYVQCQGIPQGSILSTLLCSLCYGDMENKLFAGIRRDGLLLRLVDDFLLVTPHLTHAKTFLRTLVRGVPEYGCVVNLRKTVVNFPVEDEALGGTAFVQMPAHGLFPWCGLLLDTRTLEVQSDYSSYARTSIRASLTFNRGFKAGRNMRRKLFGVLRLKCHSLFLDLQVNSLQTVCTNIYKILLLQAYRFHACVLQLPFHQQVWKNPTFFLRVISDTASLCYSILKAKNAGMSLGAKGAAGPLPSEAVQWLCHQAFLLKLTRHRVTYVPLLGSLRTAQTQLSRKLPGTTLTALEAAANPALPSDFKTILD
Sequence of Epidermal growth factor receptor (Homo sapiens) (P00533 whole entry): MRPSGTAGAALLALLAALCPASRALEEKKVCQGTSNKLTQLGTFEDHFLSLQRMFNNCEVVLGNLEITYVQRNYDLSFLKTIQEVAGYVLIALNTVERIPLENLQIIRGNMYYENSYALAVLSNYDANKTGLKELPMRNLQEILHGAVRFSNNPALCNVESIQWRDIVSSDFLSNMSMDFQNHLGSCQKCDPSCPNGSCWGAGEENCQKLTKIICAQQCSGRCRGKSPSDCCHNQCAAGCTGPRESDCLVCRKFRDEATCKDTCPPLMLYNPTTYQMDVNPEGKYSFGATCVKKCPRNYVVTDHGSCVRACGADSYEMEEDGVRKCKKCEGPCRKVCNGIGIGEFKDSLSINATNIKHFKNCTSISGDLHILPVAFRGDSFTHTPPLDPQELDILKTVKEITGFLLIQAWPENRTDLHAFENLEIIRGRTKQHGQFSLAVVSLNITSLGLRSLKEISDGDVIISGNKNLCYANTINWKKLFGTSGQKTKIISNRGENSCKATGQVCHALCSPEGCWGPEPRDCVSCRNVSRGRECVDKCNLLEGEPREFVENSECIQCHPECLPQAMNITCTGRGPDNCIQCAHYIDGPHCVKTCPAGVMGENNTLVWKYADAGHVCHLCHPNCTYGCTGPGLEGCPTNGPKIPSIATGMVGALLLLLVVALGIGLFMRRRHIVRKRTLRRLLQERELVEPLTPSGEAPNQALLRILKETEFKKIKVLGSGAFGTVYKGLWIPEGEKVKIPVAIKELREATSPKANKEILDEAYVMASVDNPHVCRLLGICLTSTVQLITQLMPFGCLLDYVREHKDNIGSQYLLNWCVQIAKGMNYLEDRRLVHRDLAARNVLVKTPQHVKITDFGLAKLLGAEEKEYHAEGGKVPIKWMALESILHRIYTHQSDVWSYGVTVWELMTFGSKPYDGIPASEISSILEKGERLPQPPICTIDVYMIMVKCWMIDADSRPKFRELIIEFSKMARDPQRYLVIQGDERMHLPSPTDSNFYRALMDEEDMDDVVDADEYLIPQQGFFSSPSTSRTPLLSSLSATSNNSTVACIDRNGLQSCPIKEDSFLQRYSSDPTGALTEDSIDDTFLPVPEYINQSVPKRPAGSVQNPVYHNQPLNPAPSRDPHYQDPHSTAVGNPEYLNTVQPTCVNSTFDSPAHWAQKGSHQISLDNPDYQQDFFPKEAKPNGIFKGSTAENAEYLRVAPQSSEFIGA

Which results are given for COc1cccc(/C=N/NC(=O)c2nnn(-c3ccc(Cl)cc3)c2C)c1OC?
Activity [1]: 3.45 ng/mL; inhibition of growth at 100 µg/mL (Caco-2): 55%; inhibition of growth at 100 µg/mL (HeLa): 63%; IC50 (HepG2 [2]): 31.2 µM; inhibition of growth at 100 µg/mL (FaDu): 76%; fold change (FC) (A-375 [3]): 1.51; fold change (FC) (A-375 [4]): 2.91; fold change (FC) [5]: 2.58; IC50 (HCT-116 [6]): 13.3 µM; IC50 [7]: 13.3 µM; Activity (A-375 [8]): 78.39%; inhibition of growth at 100 µg/mL (MDA-MB-468): 69%; inhibition at 48 h, 100 ug/mL [9]: 37%; inhibition of growth at 100 µg/mL (A-375 [10]): 85%; fold change (FC) (A-375 [11]): 1.35; fold change (FC) (A-375 [12]): 2.01; inhibition of growth at 100 µg/mL (HepG2 [13]): 80%; inhibition of growth at 100 µg/mL (MCF7): 70%; fold change (FC) (A-375 [14]): 9.15; Activity [15]: 1.31 ng/mL; inhibition of growth at 100 µg/mL (HCT-116 [16]): 82%; inhibition of growth at 100 µg/mL (Huh-7): 62%; fold change (FC) (A-375 [17]): 1.55; inhibition of growth at 100 µg/mL (MG-63): 65%; IC50 (A-375 [18]): 12.6 µM; inhibition at 48 h, 100 ug/mL [19]: 25%; fold change (FC) [20]: 2.72; inhibition of growth at 100 µg/mL [21]: 72%
